Reference: ChEMBL document CHEMBL1154196, “Synthesis and evaluation of (S,S)-N,N'-bis-[3-(2,2',6,6'-tetramethylbenzhydryloxy)-2-hydroxy-propyl]-ethylenediamine (S2824) analogs with anti-tuberculosis activity” (2009)
Converted amounts (≈) assume the structure as drawn.

How the values were obtained:
[1] = tested on: Mycobacterium tuberculosis; assay: Antitubercular activity against Mycobacterium tuberculosis H37Ra after 7 days; assay type: functional; conditions: 168 h
[2] = Selectivity index, ratio of IC50 for human THP1 cells to MIC for Mycobacterium tuberculosis; assay type: functional, THP-1
[3] = tested on: Mycobacterium tuberculosis; assay: Antitubercular activity against Mycobacterium tuberculosis H37Rv ATCC 25618 after 2 weeks; assay type: functional; conditions: 336 h
[4] = tested on: Mycobacterium tuberculosis; assay: Ratio of MBC to MIC for Mycobacterium tuberculosis H37Rv; assay type: functional
Summary of the method: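 H37Rv MBC obtained by subculturing MIC-assay cultures onto drug-free solid medium and counting CFU. The ratio relates this MBC to the MIC for the same strain.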

[5] = tested on: Mycobacterium tuberculosis; assay: Antitubercular activity against Mycobacterium tuberculosis H37Rv ATCC 25618 after 7 days; assay type: functional; conditions: 168 h
[6] = tested on: Mycobacterium tuberculosis; assay: Antitubercular activity against drug-sensitive Mycobacterium tuberculosis by radiometric BACTEC460 method; assay type: functional

SMILES: CC(C)(C)c1ccc(C(OC[C@@H](O)CNCCNC[C@H](O)COC(c2ccc(C(C)(C)C)cc2)c2ccc(C(C)(C)C)cc2)c2ccc(C(C)(C)C)cc2)cc1
- MIC [1]: 16.3 µM (≈ 12.5 µg/mL)
- Ratio [2]: >10

SMILES: O[C@H](CNCCNC[C@@H](O)COC(c1ccc(Br)cc1)c1ccc(Br)cc1)COC(c1ccc(Br)cc1)c1ccc(Br)cc1
- MIC [1]: 7.34 µM (≈ 6.29 µg/mL)
- Ratio [2]: >10

SMILES: Cc1ccc(C(OC[C@@H](O)CNCCNC[C@H](O)COC(c2ccc(C)cc2)c2ccc(C)cc2)c2ccc(C)cc2)cc1
- MBC [3]: 6.25 µg/mL (≈ 10.5 µM)
- Ratio [4]: 2
- MIC [1]: 5.24 µM (≈ 3.13 µg/mL)
- MIC [5]: 3.13 µg/mL
- Ratio [2]: >10

SMILES: O[C@H](COC(c1ccc(Br)cc1)c1ccc(Br)cc1)CN1CCN(C[C@H](O)COC(c2ccc(Br)cc2)c2ccc(Br)cc2)CC1
- MIC [1]: 28.3 µM (≈ 25 µg/mL)
- Ratio [2]: >10

SMILES: CCOc1ccc(C(OC[C@H](O)CNCCNC[C@@H](O)COC(c2ccc(OCC)cc2)c2ccc(OCC)cc2)c2ccc(OCC)cc2)cc1
- MIC [1]: 8.72 µM (≈ 6.25 µg/mL)
- Ratio [2]: >10

SMILES: O[C@@H](CNCCNC[C@H](O)COC(c1cccs1)c1cccs1)COC(c1cccs1)c1cccs1
- MIC [1]: 22.1 µM (≈ 12.5 µg/mL)
- Ratio [2]: >10

SMILES: COc1ccc(C(OC[C@@H](O)CNCCNC[C@H](O)COC(c2ccc(OC)c(OC)c2)c2ccc(OC)c(OC)c2)c2ccc(OC)c(OC)c2)cc1OC
- MIC [1]: 16 µM (≈ 12.5 µg/mL)
- Ratio [2]: >10

SMILES: Cc1ccc(C(OC[C@H](O)CNCCNC[C@@H](O)COC(c2ccc(C)cc2)c2ccc(C)cc2)c2ccc(C)cc2)cc1
- MBC [3]: 6.25 µg/mL (≈ 10.5 µM)
- Ratio [4]: 2
- MIC [1]: 5.24 µM (≈ 3.13 µg/mL)
- MIC [5]: 3.13 µg/mL
- Ratio [2]: >10

SMILES: CC(C)Oc1ccc(C(OC[C@@H](O)CNCCNC[C@H](O)COC(c2ccc(OC(C)C)cc2)c2ccc(OC(C)C)cc2)c2ccc(OC(C)C)cc2)cc1
- MIC [1]: 16.2 µM (≈ 12.5 µg/mL)
- Ratio [2]: >10

SMILES: CC(C)(C)c1ccc(C(OC[C@H](O)CNCCNC[C@@H](O)COC(c2ccc(C(C)(C)C)cc2)c2ccc(C(C)(C)C)cc2)c2ccc(C(C)(C)C)cc2)cc1
- MIC [1]: 32.7 µM (≈ 25 µg/mL)
- Ratio [2]: >10

SMILES: Cc1ccc(C(OC[C@H](O)CN2CCN(C[C@@H](O)COC(c3ccc(C)cc3)c3ccc(C)cc3)CC2)c2ccc(C)cc2)cc1
- MBC [3]: 6.25 µg/mL (≈ 10 µM)
- Ratio [4]: 4
- MIC [1]: 2.5 µM (≈ 1.56 µg/mL)
- MIC [6]: 3.13 µg/mL (≈ 5.03 µM)
- MIC [5]: 1.56 µg/mL
- Ratio [2]: 12

SMILES: O[C@H](CNCCNC[C@@H](O)COC(c1cccs1)c1cccs1)COC(c1cccs1)c1cccs1
- MIC [1]: 22.1 µM (≈ 12.5 µg/mL)
- Ratio [2]: >10

SMILES: COCOc1ccc(C(OC[C@H](O)CNCCNC[C@@H](O)COC(c2ccc(OCOC)cc2)c2ccc(OCOC)cc2)c2ccc(OCOC)cc2)cc1
- MIC [1]: 8 µM (≈ 6.25 µg/mL)
- Ratio [2]: >10

SMILES: Cc1ccc(C(OC[C@@H](O)CN2CCN(C[C@H](O)COC(c3ccc(C)cc3)c3ccc(C)cc3)CC2)c2ccc(C)cc2)cc1
- MIC [1]: 40.1 µM (≈ 25 µg/mL)
- Ratio [2]: >10

SMILES: COc1ccc(C(OC[C@H](O)CNCCNC[C@@H](O)COC(c2ccc(OC)c(OC)c2OC)c2ccc(OC)c(OC)c2OC)c2ccc(OC)c(OC)c2OC)c(OC)c1OC
- MIC [1]: 13.9 µM (≈ 12.5 µg/mL)
- Ratio [2]: >10

SMILES: COCOc1ccc(C(OC[C@@H](O)CNCCNC[C@H](O)COC(c2ccc(OCOC)cc2)c2ccc(OCOC)cc2)c2ccc(OCOC)cc2)cc1
- MIC [1]: 8 µM (≈ 6.25 µg/mL)
- Ratio [2]: >10

SMILES: O[C@@H](CNCCNC[C@H](O)COC(c1ccc2c(c1)OCO2)c1ccc2c(c1)OCO2)COC(c1ccc2c(c1)OCO2)c1ccc2c(c1)OCO2
- MIC [1]: 8.72 µM (≈ 6.25 µg/mL)
- Ratio [2]: >10

SMILES: COc1ccc(C(OC[C@H](O)CNCCNC[C@@H](O)COC(c2ccc(OC)cc2)c2ccc(OC)cc2)c2ccc(OC)cc2)cc1
- MIC [1]: 9.46 µM (≈ 6.25 µg/mL)
- Ratio [2]: >10

SMILES: CCOc1ccc(C(OC[C@@H](O)CNCCNC[C@H](O)COC(c2ccc(OCC)cc2)c2ccc(OCC)cc2)c2ccc(OCC)cc2)cc1
- MIC [1]: 8.72 µM (≈ 6.25 µg/mL)
- Ratio [2]: >10

SMILES: Cc1ccc(C(OC[C@H](O)CN2CCCN(C[C@@H](O)COC(c3ccc(C)cc3)c3ccc(C)cc3)CC2)c2ccc(C)cc2)cc1
- MBC [3]: 3.13 µg/mL (≈ 4.91 µM)
- Ratio [4]: 4
- MIC [1]: 1.22 µM (≈ 0.777 µg/mL)
- MIC [6]: 0.78 µg/mL (≈ 1.22 µM)
- MIC [5]: 0.78 µg/mL
- Ratio [2]: 26.92

SMILES: O[C@H](CNCCNC[C@@H](O)COC(c1ccc2c(c1)OCCO2)c1ccc2c(c1)OCCO2)COC(c1ccc2c(c1)OCCO2)c1ccc2c(c1)OCCO2
- MIC [1]: 16.2 µM (≈ 12.5 µg/mL)
- Ratio [2]: >10

SMILES: O[C@@H](CNCCNC[C@H](O)COC(c1ccco1)c1ccco1)COC(c1ccco1)c1ccco1
- MIC [1]: 25 µM (≈ 12.5 µg/mL)
- Ratio [2]: >10

SMILES: CC[C@@H](CO)NCCN[C@@H](CC)CO [ETHAMBUTOL]
- MBC [3]: 3.13 µg/mL (≈ 15.3 µM)
- MIC [6]: 3.13 µg/mL (≈ 15.3 µM)
- MIC [5]: 7.64 µM

SMILES: O[C@@H](COC(c1ccc(Br)cc1)c1ccc(Br)cc1)CN1CCN(C[C@@H](O)COC(c2ccc(Br)cc2)c2ccc(Br)cc2)CC1
- MIC [1]: 28.3 µM (≈ 25 µg/mL)
- Ratio [2]: >10

SMILES: O[C@H](CNCCNC[C@@H](O)COC(c1ccco1)c1ccco1)COC(c1ccco1)c1ccco1
- MIC [1]: 50 µM (≈ 25 µg/mL)
- Ratio [2]: >10

SMILES: O[C@H](CNCCNC[C@@H](O)COC(c1ccc2c(c1)OCO2)c1ccc2c(c1)OCO2)COC(c1ccc2c(c1)OCO2)c1ccc2c(c1)OCO2
- MIC [1]: 17.4 µM (≈ 12.5 µg/mL)
- Ratio [2]: >10

SMILES: O[C@@H](CNCCNC[C@H](O)COC(c1ccc(Br)cc1)c1ccc(Br)cc1)COC(c1ccc(Br)cc1)c1ccc(Br)cc1
- MBC [3]: 25 µg/mL (≈ 29.2 µM)
- Ratio [4]: 8
- MIC [1]: 3.67 µM (≈ 3.14 µg/mL)
- MIC [5]: 3.13 µg/mL
- Ratio [2]: >10

SMILES: COc1ccc(C(OC[C@@H](O)CNCCNC[C@H](O)COC(c2ccc(OC)cc2)c2ccc(OC)cc2)c2ccc(OC)cc2)cc1
- MBC [3]: 25 µg/mL (≈ 37.8 µM)
- Ratio [4]: 8
- MIC [1]: 4.73 µM (≈ 3.13 µg/mL)
- MIC [5]: 3.13 µg/mL
- Ratio [2]: >10

SMILES: Cc1ccc(C(OC[C@@H](O)CN2CCCN(C[C@H](O)COC(c3ccc(C)cc3)c3ccc(C)cc3)CC2)c2ccc(C)cc2)cc1
- MBC [3]: 1.56 µg/mL (≈ 2.45 µM)
- Ratio [4]: 2
- MIC [1]: 1.22 µM (≈ 0.777 µg/mL)
- MIC [6]: 0.78 µg/mL (≈ 1.22 µM)
- MIC [5]: 0.78 µg/mL
- Ratio [2]: 30.77

SMILES: CC(C)Oc1ccc(C(OC[C@H](O)CNCCNC[C@@H](O)COC(c2ccc(OC(C)C)cc2)c2ccc(OC(C)C)cc2)c2ccc(OC(C)C)cc2)cc1
- MIC [1]: 8.09 µM (≈ 6.25 µg/mL)
- Ratio [2]: >10
